Legend:
[1] = molecular target: T1, Cyclin-dependent kinase 2/cyclin A (Homo sapiens) (UniProt P24941+P20248+P78396); experiment: Inhibition of cyclin-dependent kinase 2/Cyclin A3 at 10 uM; assay type: protein-complex assay
Summary of the method: (§1)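 Human CDK2/cyclin A kinase inhibition assay run by an earlier-published method. Solubility limited the highest concentration that could be tested to 10 µM.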

[2] = test system: Cyclin-dependent kinase 1/cyclin B (starfish); experiment: Inhibition of Cyclin-dependent kinase 1-cyclin B at 10 uM; conditions: Asteroidea
[3] = molecular target: T2, Cyclin-dependent kinase 2/cyclin A (Homo sapiens, UniProt P24941); experiment: Inhibition of cyclin-dependent kinase 2-cyclin A3 (CDK2); assay type: protein-complex assay
[4] = molecular target: Cyclin-dependent kinase 1/cyclin B (Homo sapiens, UniProt P06493); experiment: Inhibitory activity against cyclin-dependent kinase 1-cyclin B.; assay type: protein-complex assay
Summary of the method: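 CDK1/cyclin B1 enzyme from starfish (Marthasterias glacialis) oocytes; kinase inhibition assayed by a method from earlier work.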

[5] = molecular target: T1, Cyclin-dependent kinase 2/cyclin A (Homo sapiens); experiment: (§2) Inhibition of Cyclin-dependent kinase 2-Cyclin A3 at 10 uM; assay type: protein-complex assay; summary of the method: as §1
[6] = molecular target: Cyclin-dependent kinase 1/cyclin B (starfish); experiment: Inhibition of Cyclin-dependent kinase 1-cyclin B at 10 uM
[7] = molecular target: T2, Cyclin-dependent kinase 2/cyclin A; experiment: as §2; assay type: protein-complex assay; summary of the method: as §1
[8] = molecular target: Cyclin-dependent kinase 1/cyclin B (starfish); experiment: Inhibition of Cyclin-dependent kinase 1-cyclin B at 100 uM
[9] = molecular target: T2, Cyclin-dependent kinase 2/cyclin A; experiment: Inhibition of Cyclin-dependent kinase 2-Cyclin A3 at 100 uM; assay type: protein-complex assay
[10] = molecular target: Cyclin-dependent kinase 1/cyclin B (Homo sapiens) (UniProt P06493+P14635+Q8WWL7+O95067); experiment: Inhibition of cyclin-dependent kinase 1/Cyclin B at 10 uM; assay type: protein-complex assay; conditions: Marthasterias glacialis
Summary of the method: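 Starfish (Marthasterias glacialis) oocyte CDK1/cyclin B1 kinase inhibition assay run by an earlier-published method. Solubility limited the highest concentration that could be tested to 10 µM.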

Row | Structure (SMILES) | IC50 [3] | IC50 [4] | also measured
1 | CC(C)[C@H](CO)Nc1nc(OCC2CCCCC2)c2[nH]cnc2n1 |  |  | inhibition [1]: 20%; inhibition [2]: 2%
2 | c1ccc(Nc2nc(OCC3CCCCC3)c3nc[nH]c3n2)cc1 |  | 1600 nM | 
3 | NS(=O)(=O)c1cccc(Nc2nc(OCC3CCCCC3)c3nc[nH]c3n2)c1 |  | 240 nM | 
4 | NS(=O)(=O)c1ccc(CNc2nc(OCC3CCCCC3)c3[nH]cnc3n2)s1 | 5000 nM | 5700 nM | 
5 | CNS(=O)(=O)c1ccc(Nc2nc(OCC3CCCCC3)c3nc[nH]c3n2)cc1 |  | 9 nM | 
6 | Brc1cccc(Nc2nc(OCC3CCCCC3)c3[nH]cnc3n2)c1 |  | 5300 nM | 
7 | C[S+]([O-])c1ccc(Nc2nc(OCC3CCCCC3)c3[nH]cnc3n2)cc1 (stereo unspecified) |  | 200 nM | 
8 | CNc1nc(OCC2CCCCC2)c2[nH]cnc2n1 | 5000 nM | 5300 nM | 
9 | CN(C)S(=O)(=O)c1ccc(Nc2nc(OCC3CCCCC3)c3nc[nH]c3n2)cc1 |  | 77 nM | 
10 | OCc1cccc(Nc2nc(OCC3CCCCC3)c3[nH]cnc3n2)c1 |  | 300 nM | 
11 | CN(C)c1nc(OCC2CCCCC2)c2[nH]cnc2n1 |  |  | inhibition [5]: 31%; inhibition [2]: 27%
12 | COc1ccc(Nc2nc(OCC3CCCCC3)c3[nH]cnc3n2)cc1 |  | 790 nM | 
13 | COC(=O)c1ccc(Nc2nc(OCC3CCCCC3)c3nc[nH]c3n2)cc1 |  |  | IC50 [6]: 66000 nM; IC50 [7]: 25000 nM
14 | COc1ccc(Oc2nc(OCC3CCCCC3)c3[nH]cnc3n2)cc1 |  |  | IC50 [8]: 10000 nM; IC50 [9]: 42000 nM
15 | Clc1nc(OCC2CCCCC2)c2[nH]cnc2n1 |  |  | inhibition [5]: 5%; inhibition [2]: 6%
16 | CN(C)C(=O)c1ccc(Nc2nc(OCC3CCCCC3)c3[nH]cnc3n2)cc1 |  | 600 nM | 
17 | Fc1ccc(Nc2nc(OCC3CCCCC3)c3[nH]cnc3n2)cc1Cl |  |  | inhibition [5]: 68%; inhibition [2]: 73%
18 | CC[C@@H](CO)Nc1nc(OCC2CCCCC2)c2[nH]cnc2n1 |  |  | inhibition [5]: 52%; inhibition [2]: 29%
19 | Fc1nc(OCC2CCCCC2)c2[nH]cnc2n1 |  |  | inhibition [5]: 4%; inhibition [2]: 7%
20 | NC(=O)Cc1ccc(Nc2nc(OCC3CCCCC3)c3nc[nH]c3n2)cc1 | 130 nM | 140 nM | 
21 | CCc1cccc(Nc2nc(OCC3CCCCC3)c3[nH]cnc3n2)c1 | 52000 nM | 37000 nM | inhibition [5]: 37%; inhibition [10]: 32%
22 | COc1cccc(Nc2nc(OCC3CCCCC3)c3[nH]cnc3n2)c1 |  | 2200 nM | 
23 | Fc1ccc(Nc2nc(OCC3CCCCC3)c3[nH]cnc3n2)cc1 |  |  | inhibition [5]: 27%; inhibition [2]: 20%
24 | CC[C@H](CO)Nc1nc(OCC2CCCCC2)c2[nH]cnc2n1 |  |  | inhibition [5]: 62%; inhibition [2]: 43%
25 | Fc1cccc(Nc2nc(OCC3CCCCC3)c3[nH]cnc3n2)c1 |  |  | inhibition [5]: 62%; inhibition [2]: 69%
26 | CSc1ccc(Nc2nc(OCC3CCCCC3)c3[nH]cnc3n2)cc1 |  |  | inhibition [5]: 18%; inhibition [2]: 10%
27 | CC(C)[C@@H](CO)Nc1nc(OCC2CCCCC2)c2[nH]cnc2n1 |  |  | inhibition [5]: 19%; inhibition [2]: 1%

The next lines start with results.

Row | IC50 [3] | IC50 [4] | Structure (SMILES) | also measured
28 | 200 nM | 400 nM | CNC(=O)c1ccc(Nc2nc(OCC3CCCCC3)c3nc[nH]c3n2)cc1 | 
29 | 1700 nM | 700 nM | c1csc(CNc2nc(OCC3CCCCC3)c3[nH]cnc3n2)c1 | 
30 |  | 500 nM | CC(=O)c1ccc(Nc2nc(OCC3CCCCC3)c3[nH]cnc3n2)cc1 | 
31 | 12000 nM | 13000 nM | Clc1cc(Cl)cc(Nc2nc(OCC3CCCCC3)c3[nH]cnc3n2)c1 | 
32 | 4300 nM | 8900 nM | NS(=O)(=O)c1ccc(NNc2nc(OCC3CCCCC3)c3[nH]cnc3n2)cc1 | 
33 |  | 103 nM | COc1cc(Nc2nc(OCC3CCCCC3)c3[nH]cnc3n2)ccc1S(N)(=O)=O | 
34 |  | 2400 nM | CSc1cccc(Nc2nc(OCC3CCCCC3)c3nc[nH]c3n2)c1 | 
35 | 800 nM | 1000 nM | O=C(O)c1ccc(Nc2nc(OCC3CCCCC3)c3nc[nH]c3n2)cc1 | 
36 |  | 300 nM | N#CCc1ccc(Nc2nc(OCC3CCCCC3)c3[nH]cnc3n2)cc1 | 
37 | 2800 nM | 3200 nM | OCCNc1nc(OCC2CCCCC2)c2[nH]cnc2n1 | 
38 | 2800 nM | 3300 nM | CCNc1nc(OCC2CCCCC2)c2[nH]cnc2n1 | 
39 | 1200 nM | 2000 nM | CC(C)Nc1nc(OCC2CCCCC2)c2[nH]cnc2n1 | 
